One experiment relates to Trypanosoma cruzi. Kind of experiment: Antiprotozoal activity against Trypanosoma cruzi Tulahuen C2C4 trypomastigotes in L6 cells. It is filed as functional, organism-based.
The next experiment relates to Plasmodium falciparum. Kind of experiment: Antiplasmodial activity against Plasmodium falciparum K1. It is filed as functional, organism-based. The gist of the method: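 P. falciparum K1 is a strain resistant to chloroquine and pyrimethamine.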
Another experiment concerns Leishmania donovani. Kind of experiment: Antiprotozoal activity against Leishmania donovani MHOM/ET/67/L82 amastigotes. It is filed as functional, organism-based. The gist of the method: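 L. donovani tested as axenic amastigotes.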
Experiment [1] relates to Trypanosoma brucei rhodesiense. Kind of experiment: Antiprotozoal activity against Trypanosoma brucei rhodesiense STIB900. It is filed as functional, organism-based.
In another experiment the test system is L6. Kind of experiment: Cytotoxicity against rat L6 cells. It is filed as cell-based.

Converted amounts (≈) assume the structure as drawn. A value given as a limit tells only on which side of the number the result lay.

Compound `O=C(Cn1ccnc1[N+](=O)[O-])NCc1ccccc1` [BENZNIDAZOLE] registered an IC50 in the experiment with Trypanosoma cruzi of 0.74 µg/mL (≈ 2.84 µM).

As to `CC1(C)C(=O)C=C[C@]2(C)[C@H]3CC[C@@]4(C)[C@H](c5ccoc5)OC(=O)[C@H]5O[C@]54[C@]3(C)C(=O)C[C@@H]12` [DEACETOXY-7-OXOGEDUNIN], the IC50 in the experiment on Plasmodium falciparum was 1.77 µg/mL (≈ 4.05 µM); with Leishmania donovani, 0.994 µg/mL (≈ 2.27 µM); in experiment [1], 3.4 µg/mL (≈ 7.75 µM); with Trypanosoma cruzi, over 30 µg/mL; in the experiment on L6 it was over 90 µg/mL.

For `CC1(C)C(=O)C=C[C@]2(C)[C@H]3CC[C@@]4(C)[C@H](c5ccoc5)OC(=O)[C@H]5O[C@]54[C@]3(C)[C@H](O)C[C@@H]12` [DEACETYLGEDUNIN], the IC50 in the experiment with Plasmodium falciparum worked out at 1.36 µg/mL (≈ 3.09 µM); in the experiment on Leishmania donovani it was 1.4 µg/mL (≈ 3.18 µM); in experiment [1] it was 3.45 µg/mL (≈ 7.83 µM); with Trypanosoma cruzi, 5.2 µg/mL (≈ 11.8 µM); in the experiment with L6, 13.3 µg/mL (≈ 30.2 µM).

Turning to `COC(=O)C[C@@H]1[C@](C)([C@@H](OC(C)=O)c2ccoc2)CC[C@@]23OC4(C)O[C@@]12[C@H](OC(=O)C(C)C)[C@@]1(OC(C)=O)[C@@H](OC(C)=O)[C@@]2(C)C[C@@]1(O4)[C@]31COC(=O)C[C@@H]21` [KOTSCHYIN A], the IC50 was over 5 µg/mL in the experiment on Plasmodium falciparum; over 30 µg/mL in the experiment on Leishmania donovani; 11.6 µg/mL (≈ 15 µM) in experiment [1]; over 30 µg/mL in the experiment on Trypanosoma cruzi; over 90 µg/mL in the experiment on L6.

Consider `CCCCCCCCCCCCCCCCOP(=O)([O-])OCC[N+](C)(C)C` [MILTEFOSINE], for which the IC50 in the experiment on Leishmania donovani stood at 0.12 µg/mL (≈ 0.294 µM).

The compound `COc1cc([C@@H]2c3cc4c(cc3[C@H](O)[C@H]3COC(=O)[C@H]23)OCO4)cc(OC)c1OC` [PODOFILOX] gave a half-maximal inhibitory concentration (IC50) in the experiment on L6 of 0.005 µg/mL (≈ 0.0121 µM).

One may read the IC50 as the point on the concentration scale where inhibition reaches its midpoint. A low value points to greater potency.

The values above are taken from ChEMBL document CHEMBL1138405, “Limonoid orthoacetates and antiprotozoal compounds from the roots of Pseudocedrela kotschyi” (J Nat Prod, 2007).
